Results as given in ChEMBL document CHEMBL1275442, “Pharmacokinetics and tissue distribution of anidulafungin in rats” (Antimicrob Agents Chemother, 2008).

Key:
Assay type in all cases: ADME, organism-based
Plasma = assay: AUC (0 to 24 hrs) in F344 rat plasma assessed as total compound-derived radioactivity per gram of tissue at 5 mg/kg, iv administered as single bolus dose […]; parameters: time < 24 hr, dose 5 mg/kg, route intravenous; details: in vivo
In short: (§1)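 Same F344 study: single 5 mg/kg IV [¹⁴C]anidulafungin given over about 5 min. Total drug-derived radioactivity (parent plus metabolites) counted by liquid scintillation, in […]. Noncompartmental analysis of the composite mean profile.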

Zone of skin [1] = assay: AUC (0 to infinity) in F344 rat skin assessed as total compound-derived radioactivity per gram of tissue at 5 mg/kg, iv administered as single bolus dose […]; parameters: time infinity, dose 5 mg/kg, route intravenous; details: in vivo; in short: as §1
Muscle tissue [2] = assay: Drug level in Long Evans rat muscle assessed as radioactivity per gram of tissue at 5 mg/kg, iv administered as single bolus dose measured 0.5 hrs postdose by autoradiography; parameters: dose 5 mg/kg, route intravenous; details: in vivo
In short: (§2)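 Male pigmented Long Evans (HsdBlu:LE) rats, 7.5 weeks old, 202 to 217 g, single iv [¹⁴C]anidulafungin; one rat per sampling time. Euthanized by isoflurane and cardiac-puncture exsanguination. Sagittal whole-body sections quantified by phosphorimaging autoradiography, single samples corrected for section thickness across multiple sections per tissue. Concentrations (μg eq/g drug-derived radioactivity) interpolated from least-squares standard curves per scan.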

Spleen [3] = assay: Tmax in F344 rat spleen assessed as total compound-derived radioactivity at 5 mg/kg, iv administered as single bolus dose […]; parameters: dose 5 mg/kg, route intravenous; details: in vivo
In short: (§3)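 Male F344 rats, 10 to 11 weeks old and 223.6 to 243.8 g, got one iv dose of [14C]anidulafungin at 5 mg/kg over about 5 min. Blood, CSF, kidney, liver, lung, quadriceps, spleen and skin were sampled predose and at 0.083 to 72 h, 3 rats per time. Total radioactivity (parent plus metabolites) was measured by liquid scintillation counting. Parameters were noncompartmental, from a composite mean profile.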

[4] = Tmax in F344 rat lung at 5 mg/kg, iv administered as single bolus dose by HPLC method; parameters: dose 5 mg/kg, route intravenous
In short: (§4)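 F344 males, 10 to 11 weeks old and 223.6 to 243.8 g, got a single 5 mg/kg iv dose of [14C]anidulafungin over about 5 min. Plasma and tissues were collected predose and at 0.083 to 72 h, n = 3 per time point. Parent drug was quantified by HPLC-UV, with LLOQ/ULOQ of 20/5,120 ng/ml in plasma and 220/56,320 ng/g in tissue. Noncompartmental parameters came from a composite mean concentration-time profile.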

Cerebrospinal fluid [5] = assay: AUC (0 to infinity) in F344 rat cerebrospinal fluid assessed as total compound-derived radioactivity per gram of tissue at 5 mg/kg, iv administered as single bolus dose […]; parameters: time infinity, dose 5 mg/kg, route intravenous; details: in vivo; in short: as §1
[6] = Drug level in Long Evans rat eye assessed as radioactivity per gram of tissue at 5 mg/kg, iv administered as single bolus dose measured 168 hrs postdose by autoradiography; parameters: dose 5 mg/kg, route intravenous; details: in vivo; in short: as §2
Blood [7] = assay: Cmax in F344 rat blood assessed as total compound-derived radioactivity per gram of tissue at 5 mg/kg, iv administered as single bolus dose […]; parameters: dose 5 mg/kg, route intravenous; details: in vivo; in short: as §1
Spleen [8] = assay: AUC (0 to infinity) in F344 rat spleen assessed as total compound-derived radioactivity per gram of tissue at 5 mg/kg, iv administered as single bolus dose […]; parameters: time infinity, dose 5 mg/kg, route intravenous; details: in vivo; in short: as §1
Spleen [9] = assay: Drug level in Long Evans rat spleen assessed as radioactivity per gram of tissue at 5 mg/kg, iv administered as single bolus dose measured 24 hrs postdose by autoradiography; parameters: dose 5 mg/kg, route intravenous; details: in vivo
In short: (§5)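 Male pigmented Long Evans (HsdBlu:LE) rats, 7.5 weeks old and 202 to 217 g, got a single iv dose of [14C]anidulafungin at 5 mg/kg. One rat per time point (0.5, 6, 12, 24, 72, 168 h) was euthanised by isoflurane and cardiac-puncture exsanguination. Sagittal whole-body sections were quantified by phosphorimaging. Samples were thickness-corrected, and concentrations (μg eq/g) were interpolated from least-squares standard curves.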

[10] = Drug level in Long Evans rat eye assessed as radioactivity per gram of tissue at 5 mg/kg, iv administered as single bolus dose measured 12 hrs postdose by autoradiography; parameters: dose 5 mg/kg, route intravenous; details: in vivo; in short: as §2
Kidney [11] = assay: Drug level in Long Evans rat kidney assessed as low disposition of radioactivity per gram of tissue at 5 mg/kg, iv administered as single bolus dose measured 0.5 hrs postdose by autoradiography; parameters: dose 5 mg/kg, route intravenous; details: in vivo; in short: as §2
Zone of skin [12] = assay: Drug level in Long Evans rat skin assessed as radioactivity per gram of tissue at 5 mg/kg, iv administered as single bolus dose measured 168 hrs postdose by autoradiography; parameters: dose 5 mg/kg, route intravenous; details: in vivo; in short: as §5
Cerebrospinal fluid [13] = assay: Drug level in Long Evans rat cerebrospinal fluid assessed as radioactivity per gram of tissue at 5 mg/kg, iv administered as single bolus dose measured 0.5 hrs postdose by autoradiography; parameters: dose 5 mg/kg, route intravenous; details: in vivo; in short: as §2
Spleen [14] = assay: Half life in F344 rat spleen assessed as total compound-derived radioactivity at 5 mg/kg, iv administered as single bolus dose […]; parameters: dose 5 mg/kg, route intravenous; details: in vivo; in short: as §3
Muscle tissue [15] = assay: Drug level in Long Evans rat muscle assessed as radioactivity per gram of tissue at 5 mg/kg, iv administered as single bolus dose measured 6 hrs postdose by autoradiography; parameters: dose 5 mg/kg, route intravenous; details: in vivo; in short: as §5
Blood [16] = assay: Drug level in Long Evans rat blood assessed as radioactivity per gram of tissue at 5 mg/kg, iv administered as single bolus dose measured 24 hrs postdose by autoradiography; parameters: dose 5 mg/kg, route intravenous; details: in vivo; in short: as §2
Lung = assay: Tmax in F344 rat lung assessed as total compound-derived radioactivity at 5 mg/kg, iv administered as single bolus dose […]; parameters: dose 5 mg/kg, route intravenous; details: in vivo; in short: as §3
Kidney [17] = assay: AUC (0 to 24 hrs) in F344 rat kidney at 5 mg/kg, iv administered as single bolus dose; parameters: time < 24 hr, dose 5 mg/kg, route intravenous; details: in vivo
In short: (§6)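 Male F344 rats, 10–11 weeks, 223.6–243.8 g, given one IV dose of [¹⁴C]anidulafungin, 5 mg/kg, over about 5 min. Tissues and blood sampled at 0.083–72 h (n = 3 rats per time). Parent drug measured by HPLC; LLOQ/ULOQ were 20/5,120 ng/ml for plasma and 220/56,320 ng/g for tissue. Noncompartmental parameters taken from the composite mean profile.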

Spleen [18] = assay: AUC (0 to infinity) in F344 rat spleen at 5 mg/kg, iv administered as single bolus dose; parameters: time infinity, dose 5 mg/kg, route intravenous; details: in vivo; in short: as §6
[19] = Drug level in Long Evans rat eye assessed as radioactivity per gram of tissue at 5 mg/kg, iv administered as single bolus dose measured 24 hrs postdose by autoradiography; parameters: dose 5 mg/kg, route intravenous; details: in vivo; in short: as §2
Kidney [20] = assay: Drug level in Long Evans rat kidney assessed as high disposition of radioactivity per gram of tissue at 5 mg/kg, iv administered as single bolus dose measured 12 hrs postdose by autoradiography; parameters: dose 5 mg/kg, route intravenous; details: in vivo; in short: as §2
[21] = Tmax in F344 rat spleen at 5 mg/kg, iv administered as single bolus dose by HPLC method; parameters: dose 5 mg/kg, route intravenous; in short: as §4
Liver [22] = assay: Tmax in F344 rat liver assessed as total compound-derived radioactivity at 5 mg/kg, iv administered as single bolus dose […]; parameters: dose 5 mg/kg, route intravenous; details: in vivo; in short: as §3
Liver [23] = assay: Drug level in Long Evans rat liver assessed as high disposition of radioactivity per gram of tissue at 5 mg/kg, iv administered as single bolus dose measured 24 hrs postdose by autoradiography; parameters: dose 5 mg/kg, route intravenous; details: in vivo; in short: as §2
Muscle tissue [24] = assay: AUC (0 to infinity) in F344 rat muscle at 5 mg/kg, iv administered as single bolus dose; parameters: dose 5 mg/kg, route intravenous, time infinity; details: in vivo; in short: as §6
[25] = Cmax in F344 rat kidney at 5 mg/kg, iv administered as single bolus dose after 30 min by HPLC method; parameters: dose 5 mg/kg, route intravenous; in short: as §6

CCCCCOc1ccc(-c2ccc(-c3ccc([14C](=O)N[C@H]4C[C@@H](O)[C@@H](O)NC(=O)[C@@H]5[C@@H](O)[C@@H](C)CN5C(=O)[C@H]([C@@H](C)O)NC(=O)[C@H]([C@H](O)[C@@H](O)c5ccc(O)cc5)NC(=O)[C@@H]5C[C@@H](O)CN5C(=O)[C@H]([C@@H](C)O)NC4=O)cc3)cc2)cc1 [14C-ANIDULAFUNGIN]
AUC (Plasma): 131.77 ugequiv.hr/g | AUC (Zone of skin [1]): 326.92 ugequiv.hr/g | Drug uptake (Muscle tissue [2]): 3.45 ugequiv | Tmax (Spleen [3]): 30 min | Tmax [4]: 4.98 min | AUC (Cerebrospinal fluid [5]): 0.95 ugequiv.hr/g | Drug uptake [6]: 0.6 ugequiv | Cmax (Blood [7]): 14.78 ugequiv/g | AUC (Spleen [8]): 1152.68 ugequiv.hr/g | Drug uptake (Spleen [9]): 10.25 ugequiv | Drug uptake [10]: 1.36 ugequiv | Drug uptake (Kidney [11]): 9.18 ugequiv | Drug uptake (Zone of skin [12]): 2.48 ugequiv | Drug uptake (Cerebrospinal fluid [13]): 5.51 ugequiv | t1/2 (Spleen [14]): 40.3 h | Drug uptake (Muscle tissue [15]): 2.53 ugequiv | Drug uptake (Blood [16]): 2.27 ugequiv | Tmax (Lung): 4.98 min | AUC (Kidney [17]): 517.32 µg·h/g | AUC (Spleen [18]): 567.95 µg·h/g | Drug uptake [19]: 2.07 ugequiv | Drug uptake (Kidney [20]): 14.1 ugequiv | Tmax [21]: 30 min | Tmax (Liver [22]): 480 min | Drug uptake (Liver [23]): 29.63 ugequiv | AUC (Muscle tissue [24]): 57.35 µg·h/g | Cmax [25]: 16100 ng/g
